# Env fusion inh = HIV envelope-mediated fusion inhibition; HeLa-JRFL Env/CEM21 cell fusion, luciferase; inhibition, % at 12.3 µM; hit rate 1.1% among 360,000;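 active = mean replicate inhibition score of at least 50 and every replicate individually at or above 50; inconclusive = only one of the two criteria met; inactive = mean below 50 and not all replicates reaching 50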;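 also: 0% = plate neutral controls and 100% = maraviroc near 300 nM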
# PglD inh = PglD (C. jejuni) enzyme inhibition; purified PglD enzyme, DTNB colorimetric CoA detection; inhibition, % at 12.5 µM; hit rate 0.098% among 360,000; AID 602405; in the data active = inhibition above about 16%, passing the limit was not always enough; inconclusive = no clear call, values can overlap the other calls
# PGC1a acetyl inh = modulators of PGC1a acetylation; U2OS PGC1a acetylation, AlphaScreen anti-acetyl-lysine; with virally co-expressed GCN5 acetyltransferase; inhibition, % at 15.6 µM; hit rate 0.17% among 350,000; AID 651687;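 active = every replicate shows inhibition of at least 40%; inconclusive = mean inhibition at least 40% but some replicate below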;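 also: 0% = neutral control wells and 100% = positive control wells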
# FN deposition inh = fibronectin deposition inhibition; AH1F fibroblasts, Alexa488-fibronectin deposition fluorescence, overnight; inhibition, % at 12.6 µM; hit rate 0.086% among 350,000; AID 743247;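 active = mean inhibition across replicates of 30% or more, regardless of how many single replicates reach that level; inconclusive = mean under 30% yet at least half of replicates reach 30%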;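 also: positive control wells lacked labelled fibronectin entirely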
#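 Material – AH1F fibroblast monolayer, labelled fibronectin deposition · Reagent – labelled fibronectin 24 nM · Timing – 1 h adhesion, overnight exposure · Measured by – fluorescence at 485 nm excitation, 525 nm emission · Read-out – inhibition of fibronectin deposition signal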
# rRNA inh HTS = inhibits bacterial ribosomal RNA function over humanized ribosomes. E. coli WT GFP vs humanized-ribosome RFP mutants, fluorescence, 24 h; active compounds read low; DMSO median 0, no signal -100. GFP signal change (wild-type ribosome), % (no concentration beside the values). hit rate 1.6% among 350,000. AID 720706;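 active = significant combined selectivity score with lowered wild-type GFP, culture density cut under 30%, mutant RFP and density less affected; inactive = any of these conditions unmet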
# DENV2 CPE = protects cells from dengue virus 2 cytopathic effect | DENV2-infected cells, cytopathic effect rescue, plate reader | CPE inhibition, % at 9.99 µM | hit rate 1.7% among 350,000 | AID 651640; in the data active = CPE inhibition above about 20%, passing the limit was not always enough; inconclusive = no clear call, values can overlap the other calls; tested in BHK-21 cells;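 also: 0% = median of neutral control wells and 100% = median of positive control wells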
# Active calls of the source: *; u = inconclusive; x = no result shown; [ ] = remark or other dose. Most compounds without a hit are left out; they make up all but 3.5% or so of the library.
SMILES,Env fusion inh,PglD inh,PGC1a acetyl inh,FN deposition inh,rRNA inh HTS,DENV2 CPE
CC(C)CC(N)c1csc(NC(=O)NCCc2ccccc2)n1 (centres undefined),4.3,-3.5,6.9,x,3.0,-1.8
O=C(Cn1c(=O)oc2cc(S(=O)(=O)N3CCCCC3)ccc21)N1CCCCC1,-3.8,3.1,x,-13.7,8.6,6.8
CCCC#Cc1cnc2c(c1)C(=O)N([C@@H](C)CO)C[C@H](C)[C@H](CN(C)C(=O)NC1CCCC1)O2,-21.0[16.7 µM],2.6,-3.1,-2.9,-1.4,8.3
CCC(O)(CC)C(=O)NN(C(=O)CCl)c1ccccc1,61.4*,x,x,5.7,13.1,-2.4
C[C@@H]1CN([C@H](C)CO)S(=O)(=O)c2ccc(C3=CCCCC3)cc2O[C@@H]1CN(C)Cc1ccncc1,26.5[16.7 µM],2.3,-22.4,x,-39.9,-10.0
CCCN(C)C[C@@H]1OCCCC[C@@H](C)Oc2ccc(N(C)C)cc2C(=O)N([C@@H](C)CO)C[C@@H]1C,0.4[16.7 µM],2.7,17.7,x,-0.9,-3.4
C[C@@H]1CN([C@H](C)CO)C(=O)Cc2cc(NC(=O)CCCCCC(=O)Nc3ccccc3N)ccc2O[C@@H]1CN(C)Cc1ccc(C(F)(F)F)cc1,44.0[16.7 µM],-3.1,1.3,-11.9,-3.1,80.7*
Cn1cnc(S(=O)(=O)N2CC[C@@H]3[C@H](CO)Nc4ccc(C#Cc5ccc(F)cc5)cc4[C@@H]32)c1,x,-4.7,4.4,7.5,-9.0,27.3*
COCCNC(=O)/C(C#N)=C/C(C)=C/c1ccccc1,10.1,x,x,1.7,-21.9*,3.5
O=C(NN=Cc1ccc(O)cc1)c1ccccc1NS(=O)(=O)c1cccs1,5.9,-3.6,12.1,8.9,-37.2*,8.7
O=C(Nc1ccc(-c2csc(Nc3cccc(C(F)(F)F)c3)n2)cc1)c1cc([N+](=O)[O-])cc(C(F)(F)F)c1,1.5,-5.2,-12.9,6.1,-1.2,134.6*
C[C@H](CO)N1C[C@H](C)[C@H](CN(C)S(=O)(=O)c2cn(C)cn2)Oc2ncc(-c3cccc(C(F)(F)F)c3)cc2C1=O,-14.1[16.7 µM],-3.3,10.4,1.1,-5.7,-8.3
O=C(N/N=C/c1cc(Br)c(Br)o1)c1ccc2c(c1)OCCO2,-67.4,6.5,-10.0,0.8,2.8,-0.6
O=S(=O)(Cc1ccccc1)NCC[C@@H]1CC[C@@H](NS(=O)(=O)c2ccc(F)cc2)[C@@H](CO)O1,x,-1.0,-0.1,3.8,-1.1,-3.4
Cc1cc(C)cc(NC(=O)CN2CCC(NC(=O)c3cccc(F)c3)CC2)c1,18.5,2.7,5.9,x,-7.3,-0.5
C/C(=N/NS(=O)(=O)c1ccc(CC(C)C)cc1)c1ccncc1,64.8*,-2.6,0.2,x,7.3,-9.5
CCCNC(=O)N[C@H]1C=C[C@H](CC(=O)NC2CCC2)O[C@H]1CO,-2.8[16.7 µM],-0.5,13.0,-19.7,0.0,26.2*
C[C@@H]1CN([C@@H](C)CO)S(=O)(=O)c2ccc(-c3ccccc3)cc2O[C@H]1CN(C)CC1CCCC1,31.5[16.7 µM],-0.5,5.5,x,-15.7,38.8*
COc1ccc(CNC(=O)C[C@@H]2C[C@H]3c4cc(NS(=O)(=O)c5ccc(F)cc5)ccc4O[C@H]3[C@H](CO)O2)cc1,x,1.9,-21.5,-1.6,-0.1,-2.3
O=C(N[C@@H]1CC[C@@H](CCn2cc(C3(O)CCCC3)nn2)O[C@@H]1CO)C1CCCCC1,12.6[16.7 µM],0.4,5.4,x,1.3,9.2
CC(C)NC(=O)Nc1ccc2c(c1)C(=O)N([C@H](C)CO)C[C@H](C)[C@H](CN(C)C(=O)Nc1ccc(C(F)(F)F)cc1)OCCCC[C@H](C)O2,-22.9[16.7 µM],3.4,-12.4,x,-2.0,15.6
O=C(COC(=O)c1ccc(Cl)nc1)Nc1ccc(N2CCCCC2)cc1,0.2,1.4,x,-1.3,x,61.6*
Cc1cc(C(=O)CN2C(=O)c3ccccc3S2(=O)=O)c(C)n1-c1ccccc1,x,-2.9,5.7,x,x,x
O=C(NCC[C@@H]1CC[C@H](NS(=O)(=O)c2cccc(F)c2)[C@H](CO)O1)Nc1cc(F)ccc1F,7.7[16.7 µM],0.0,-9.4,x,-6.4,5.3
Cc1cccc(NC(=O)c2ccc(C3SCC(=O)N3CCc3ccccc3)cc2)c1 (centres undefined),29.9,-0.9,-3.0,32.6*,-6.3,2.2
SMILES,Env fusion inh,PglD inh,PGC1a acetyl inh,FN deposition inh,rRNA inh HTS,DENV2 CPE
CO[C@@H]1CN(C)C(=O)c2cc(NC(=O)C3CC3)ccc2OC[C@@H](C)N(CC2CCOCC2)C[C@H]1C,x,0.9,5.8,-11.9,0.3,2.4
CN(C)S(=O)(=O)Nc1cc(Cl)cc(Cl)c1,-17.4,x,-3.0,-5.8,-36.9*,-8.4
COc1cc(OC)c(OC)cc1CN1CCCC(C(=O)c2sccc2C)C1 (centres undefined),-1.9,-6.1,1.8,8.1,-2.9,1.0
COc1ccc(CN(C)C[C@@H]2OCCCC[C@@H](C)Oc3ccc(NS(=O)(=O)c4ccc(Cl)cc4)cc3C(=O)N([C@H](C)CO)C[C@H]2C)cc1,16.3[16.7 µM],0.7,-12.9,-3.9,1.6,70.4*
CC(=O)NC[C@@H]1[C@@H](c2ccc(-c3ccccc3)cc2)[C@H](CO)N1C(=O)C1CCC1,x,0.5,-4.0,x,-4.1,5.7
C[C@@H]1CN([C@H](C)CO)C(=O)c2cc(NC(=O)Nc3ccc4c(c3)OCO4)ccc2O[C@@H](C)CCCCO[C@H]1CN(C)S(=O)(=O)c1cn(C)cn1,22.5[16.7 µM],-2.0,-1.2,x,5.1,2.7
NS(=O)(=O)c1cccc(NC(=O)CSc2nc3ccc(Cl)cc3[nH]2)c1,-23.5,-5.7,-2.0,7.8,-37.3*,3.8
O=C(CCc1nc2ccccc2s1)c1ccccc1,-8.2,4.2,3.3,-3.4,x,x
C[C@H]1CN([C@@H](C)CO)C(=O)CCCn2nncc2CO[C@@H]1CN(C)C(=O)Nc1cccc(Oc2ccccn2)c1,x,0.2,2.4,10.7,1.0,-1.5
C[C@H]1CN([C@@H](C)CO)C(=O)Cc2cc(NC(=O)Nc3ccc4c(c3)OCO4)ccc2O[C@@H]1CN(C)C,x,-6.8,0.1,x,1.5,5.3
Cc1ccc(C)c(CN2CCC(n3nccc3NC(=O)CCCc3ccccc3)CC2)c1,1.7,-2.3,x,3.7,-26.6*,2.1
Cc1ccc(S(=O)(=O)N[C@@H]2C=C[C@@H](CC(=O)N3CCC(Cc4ccccc4)CC3)O[C@@H]2CO)cc1,56.3*[16.7 µM],3.3,0.5,x,1.8,7.4
Cc1ccc(S(=O)(=O)N(C)C[C@H]2Oc3c(NC(=O)Nc4cccc5ccccc45)cccc3C(=O)N([C@H](C)CO)C[C@@H]2C)cc1,x,-2.5,-7.1,6.4,-0.4,34.7*
CCN1CCN(C(c2ccccc2)c2nnnn2Cc2ccccc2)CC1 (centres undefined),-85.0,3.0,-2.6,32.8*,x,x
CC(C)(O)/C=C/C[C@](C)(O)C1CC[C@]2(C)C1[C@H](O[C@H]1O[C@@H](CO)[C@H](O)[C@@H](O)[C@@H]1O)CC1[C@@]3(C)CC[C@H](O)C(C)(C)C3[C@@H](O)C[C@]12C (some centres undefined),-20.1,6.6,x,-2.1,11.5,42.1*
CC(=O)C1=C(C)N(Cc2ccc(Cl)cc2)C(=S)NC1c1ccc(Cl)cc1 (centres undefined),60.1*,x,x,8.4,4.0,55.0*
C[C@@H]1CN([C@H](C)CO)S(=O)(=O)c2ccc(Br)cc2O[C@@H]1CN(C)Cc1ccc(-c2ccccc2)cc1,75.9*,-3.1,-0.4,-2.9,4.1,3.7
